Reference: ChEMBL document CHEMBL4627334, “Design, synthesis and biological evaluation of 4-(pyridin-4-yloxy)benzamide derivatives bearing a 5-methylpyridazin-3(2H)-one fragment” (Bioorg Med Chem Lett, 2020)
Calls of active or inactive are those of the source. The rule behind the calls is not given here.

Key:
HeLa [1] = assay: Antiproliferative activity against human HeLa cells assessed as reduction in cell viability after 72 hrs by MTT assay; type: functional, cell-based
Method in brief: (§1)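 Cells grown in DMEM/1640 with 10% FBS, seeded at about 4×10^3 per well and held 24 h at 37 °C, 5% CO2. Compounds diluted in medium or DMSO were added for 72 h, then MTT ([…]) was added for 3.5 h at 37 °C. Formazan was dissolved in DMSO and read at 492 nm against 630 nm. Triplicate wells, three runs, IC50 calculated.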

MCF7 [2] = assay: Antiproliferative activity against human MCF7 cells assessed as reduction in cell viability after 72 hrs by MTT assay; type: functional, cell-based; method in brief: as §1
A549 [3] = assay: Antiproliferative activity against human A549 cells assessed as reduction in cell viability after 72 hrs by MTT assay; type: functional, cell-based; conditions: A549, 72 h; method in brief: as §1
[4] = target: Hepatocyte growth factor receptor (Homo sapiens, UniProt P08581); assay: Inhibition of cMET (unknown origin) using FAM-labeled peptide as substrate pre-incubated for 5 to 10 mins followed by substrate addition and measured after 30 to 60 mins by mobility shift assay
Chain of Hepatocyte growth factor receptor (P08581 whole entry): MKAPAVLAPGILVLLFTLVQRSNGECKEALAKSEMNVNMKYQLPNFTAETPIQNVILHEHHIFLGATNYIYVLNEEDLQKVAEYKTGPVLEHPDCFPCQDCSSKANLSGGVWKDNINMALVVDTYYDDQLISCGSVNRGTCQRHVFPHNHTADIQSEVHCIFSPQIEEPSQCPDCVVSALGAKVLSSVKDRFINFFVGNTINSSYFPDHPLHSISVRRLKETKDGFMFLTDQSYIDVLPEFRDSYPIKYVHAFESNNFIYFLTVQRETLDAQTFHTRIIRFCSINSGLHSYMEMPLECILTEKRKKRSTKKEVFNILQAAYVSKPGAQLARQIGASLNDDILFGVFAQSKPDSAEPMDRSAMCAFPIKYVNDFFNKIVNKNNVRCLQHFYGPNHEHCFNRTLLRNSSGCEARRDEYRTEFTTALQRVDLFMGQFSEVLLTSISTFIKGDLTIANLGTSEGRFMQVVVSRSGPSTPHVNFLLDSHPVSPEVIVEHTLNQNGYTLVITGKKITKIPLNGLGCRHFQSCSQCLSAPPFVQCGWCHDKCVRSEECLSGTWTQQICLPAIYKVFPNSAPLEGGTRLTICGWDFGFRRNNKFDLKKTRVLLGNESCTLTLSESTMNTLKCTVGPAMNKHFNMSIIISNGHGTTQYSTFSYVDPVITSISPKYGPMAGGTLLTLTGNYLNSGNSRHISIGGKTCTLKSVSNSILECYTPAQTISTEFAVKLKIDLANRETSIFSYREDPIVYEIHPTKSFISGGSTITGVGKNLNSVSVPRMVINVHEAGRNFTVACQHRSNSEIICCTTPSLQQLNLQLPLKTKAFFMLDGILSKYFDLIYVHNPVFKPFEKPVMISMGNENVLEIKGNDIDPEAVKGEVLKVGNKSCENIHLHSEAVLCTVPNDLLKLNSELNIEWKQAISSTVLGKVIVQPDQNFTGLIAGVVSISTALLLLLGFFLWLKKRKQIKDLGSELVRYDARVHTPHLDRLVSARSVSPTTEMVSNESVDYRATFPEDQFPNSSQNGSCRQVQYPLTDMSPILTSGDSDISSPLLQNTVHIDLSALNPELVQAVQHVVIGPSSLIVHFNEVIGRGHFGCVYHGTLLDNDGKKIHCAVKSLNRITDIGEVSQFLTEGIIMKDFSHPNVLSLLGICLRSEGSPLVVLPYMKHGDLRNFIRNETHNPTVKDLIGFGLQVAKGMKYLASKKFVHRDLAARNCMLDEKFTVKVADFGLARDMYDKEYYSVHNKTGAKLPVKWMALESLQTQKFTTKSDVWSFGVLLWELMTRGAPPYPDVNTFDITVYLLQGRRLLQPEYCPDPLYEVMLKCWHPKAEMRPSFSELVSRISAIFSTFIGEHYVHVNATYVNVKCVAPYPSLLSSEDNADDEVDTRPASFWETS

HeLa [5] = assay: Induction of apoptosis in human HeLa cells assessed as membrane swelling at 1 to 5 ug/L after 12 hrs by acridine orange staining based assay; type: functional, cell-based
Method in brief: (§2)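 HeLa cells were treated at 1 and 5 µg/L for 12 h, then stained with acridine orange. Morphology was compared with untreated control cells, scoring cytoplasmic contraction, membrane swelling and apoptotic bodies.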

HeLa [6] = assay: Induction of apoptosis in human HeLa cells assessed as cytoplasmic contraction at 1 to 5 ug/L after 12 hrs by acridine orange staining based assay; type: functional, cell-based; method in brief: as §2
HeLa [7] = assay: Potency index, ratio of golvatinib IC50 to test compound IC50 for antiproliferative activity against human HeLa cells; type: functional
MCF7 [8] = assay: Potency index, ratio of golvatinib IC50 to test compound IC50 for antiproliferative activity against human MCF7 cells; type: functional
HeLa [9] = assay: Antiproliferative activity against human HeLa cells assessed as inhibition of cell proliferation at 1.23 umol/L after 72 hrs by MTT assay relative to control; type: functional
Method in brief: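 Cells were cultured in medium with 10% FBS and seeded near 4×10^3 per well, 24 h before dosing. MTT (5 µg/mL) was added for 3.5 h at 37 °C, formazan dissolved in DMSO, and absorbance read at 492/630 nm.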

A549 [10] = assay: Potency index, ratio of golvatinib IC50 to test compound IC50 for antiproliferative activity against human A549 cells; type: functional
HeLa [11] = assay: Induction of apoptosis in human HeLa cells assessed as increase in apoptotic bodies at 1 to 5 ug/L after 12 hrs by acridine orange staining based assay; type: functional, cell-based; method in brief: as §2
HeLa [12] = assay: Induction of apoptosis in human HeLa cells after 12 hrs by acridine orange staining based assay; type: functional, cell-based; method in brief: as §2
[13] = Homo sapiens, MCF7, 72 h, read-out: IC50
[14] = Homo sapiens, HeLa, 72 h, read-out: IC50

Row | SMILES | IC50 (MCF7 [2]; [13]) | IC50 (A549 [3]) | IC50 (HeLa [1]; [14]) | also measured
1 | Cc1ccc(-n2nc(C(=O)Nc3ccc(Oc4ccnc(C(=O)NCCCN5CCOCC5)c4)cc3)c(C)cc2=O)cc1 | 3.57 µM | 2.94 µM | 1.92 µM | IC50 [4]: > 10 µM
2 | CNC(=O)c1cc(Oc2ccc(NC(=O)c3nn(-c4ccccc4)c(=O)cc3C)cc2F)ccn1 | – | 40.8 µM | – | IC50 (HeLa [1]; hela): Not Active; IC50 (MCF7 [2]; mcf7): Not Active
3 | Cc1cc(=O)n(-c2ccccc2OC(F)(F)F)nc1C(=O)Nc1ccc(Oc2ccnc(C(=O)NCCCN3CCOCC3)c2)cc1 | 2.59 µM | 1.03 µM | 1.15 µM | Activity (HeLa [5]): Active; Activity (HeLa [6]): Active; Ratio IC50 (HeLa [7]): 2.6 - 6.95; Ratio IC50 (MCF7 [8]): 2.6 - 6.95; Activity (HeLa [1]): Dose-dependent effect; IC50 [4]: 0.807 µM; inhibition at 1.23 µM (HeLa [9]): > 50%; Ratio IC50 (A549 [10]): 2.6 - 6.95; Activity (HeLa [11]): Active; Activity (HeLa [12]): Dose-dependent effect
4 | CCNC(=O)c1cc(Oc2ccc(NC(=O)c3nn(-c4cccc(C(F)(F)F)c4)c(=O)cc3C)cc2)ccn1 | 40.6 µM | 10 µM | 10.7 µM | –
5 | CCCNC(=O)c1cc(Oc2ccc(NC(=O)c3nn(-c4ccc(C)cc4)c(=O)cc3C)cc2F)ccn1 | 34.6 µM | 18 µM | 14.2 µM | –
6 | CCCNC(=O)c1cc(Oc2ccc(NC(=O)c3nn(-c4cccc(F)c4)c(=O)cc3C)cc2F)ccn1 | 13.3 µM | 7.02 µM | 6.66 µM | –
7 | CCCNC(=O)c1cc(Oc2ccc(NC(=O)c3nn(-c4ccccc4OC(F)(F)F)c(=O)cc3C)cc2F)ccn1 | 7.42 µM | 4.22 µM | 3.69 µM | –
8 | CNC(=O)c1cc(Oc2ccc(NC(=O)c3nn(-c4ccccc4Cl)c(=O)cc3C)cc2F)ccn1 | 136 µM | 11.8 µM | 9.87 µM | –
9 | CCNC(=O)c1cc(Oc2ccc(NC(=O)c3nn(-c4ccc(C)cc4)c(=O)cc3C)cc2)ccn1 | 51.2 µM | 11.6 µM | 10.7 µM | –
10 | Cc1cc(=O)n(-c2cccc(C(F)(F)F)c2)nc1C(=O)Nc1ccc(Oc2ccnc(C(=O)NCCCN3CCOCC3)c2)cc1 | 5.21 µM | 2.5 µM | 1.65 µM | IC50 [4]: > 10 µM
11 | Cc1cc(=O)n(-c2cccc(C(F)(F)F)c2)nc1C(=O)Nc1ccc(Oc2ccnc(C(=O)NCCc3cccs3)c2)cc1 | – | 722 µM | 885 µM | IC50 (MCF7 [2]; mcf7): Not Active
12 | CN1CCN(C2CCN(C(=O)Nc3cc(Oc4ccc(NC(=O)C5(C(=O)Nc6ccc(F)cc6)CC5)c(F)c4)ccn3)CC2)CC1 [GOLVATINIB] | 20.6 µM | 6.89 µM | 4.14 µM | inhibition at 1.23 µM (HeLa [9]): 20%
13 | Cc1cc(=O)n(-c2ccc(Br)cc2F)nc1C(=O)Nc1ccc(Oc2ccnc(C(=O)NCCCN3CCOCC3)c2)cc1 | 8.23 µM | 6.83 µM | 4.25 µM | IC50 [4]: > 10 µM
14 | Cc1cc(=O)n(-c2ccccc2OC(F)(F)F)nc1C(=O)Nc1ccc(Oc2ccnc(C(=O)NCCc3cccs3)c2)cc1 | – | 876 µM | 434 µM | IC50 (MCF7 [2]; mcf7): Not Active
15 | CNC(=O)c1cc(Oc2ccc(NC(=O)c3nn(-c4cccc(C(F)(F)F)c4)c(=O)cc3C)cc2F)ccn1 | 45.8 µM | 10.2 µM | 11.8 µM | –

More lines, in order of falling IC50 (A549 [3]), values ahead:

Row | IC50 (MCF7 [2]; [13]) | IC50 (A549 [3]) | IC50 (HeLa [1]; [14]) | SMILES | also measured
16 | – | 965 µM | 660 µM | Cc1ccc(-n2nc(C(=O)Nc3ccc(Oc4ccnc(C(=O)NCCc5cccs5)c4)cc3)c(C)cc2=O)cc1 | IC50 (MCF7 [2]; mcf7): Not Active
17 | 969 µM | 585 µM | 387 µM | Cc1cc(=O)n(-c2ccc(Br)cc2F)nc1C(=O)Nc1ccc(Oc2ccnc(C(=O)NCCc3cccs3)c2)cc1 | –
18 | – | 235 µM | 53.5 µM | CCCNC(=O)c1cc(Oc2ccc(NC(=O)c3nn(-c4ccc(Br)cc4F)c(=O)cc3C)cc2F)ccn1 | IC50 (MCF7 [2]; mcf7): Not Active
19 | 44.3 µM | 34.8 µM | 27.3 µM | CCNC(=O)c1cc(Oc2ccc(NC(=O)c3nn(-c4ccccc4C)c(=O)cc3C)cc2)ccn1 | –
20 | 35.1 µM | 34.5 µM | – | CCNC(=O)c1cc(Oc2ccc(NC(=O)c3nn(-c4ccc(Br)cc4F)c(=O)cc3C)cc2)ccn1 | IC50 (HeLa [1]; hela): Not Active
21 | 39.6 µM | 25.7 µM | 24.6 µM | CCCNC(=O)c1cc(Oc2ccc(NC(=O)c3nn(-c4ccccc4C)c(=O)cc3C)cc2F)ccn1 | –
22 | 30 µM | 9.24 µM | 8 µM | CCCNC(=O)c1cc(Oc2ccc(NC(=O)c3nn(-c4cccc(C(F)(F)F)c4)c(=O)cc3C)cc2F)ccn1 | –
23 | 18.9 µM | 7.41 µM | 6.87 µM | CCNC(=O)c1cc(Oc2ccc(NC(=O)c3nn(-c4cccc(F)c4)c(=O)cc3C)cc2)ccn1 | –
24 | 15.5 µM | 5.28 µM | 3.99 µM | CCNC(=O)c1cc(Oc2ccc(NC(=O)c3nn(-c4ccccc4OC(F)(F)F)c(=O)cc3C)cc2)ccn1 | –
